Assay results published in PubChem BioAssay AID2152 (The Scripps Research Institute Molecular Screening Center, 2009).
Among all 2,300 compounds or so, about 25 (1%) were called active. Only a selection was taken, and actives are over-represented in it overall. A number with no mark means an inactive call.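 Rule for the calls: active = mean inhibition over three replicate wells above the hit threshold derived in the earlier primary screen (cut at about 45% in these data); inactive = the rest.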

test system: Hepatitis C virus core protein (core106 dimerization); assay: blockers of core106 self-association – biochemical, TR-FRET, triplicate, confirmation (AID 2152); conditions: TR-FRET GST-/Flag-core106 dimerization, HTRF; at 5 µM; active compounds read high;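 note: 0% = DMSO wells and 100% = unlabelled core106 competitor control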
Summary of the method: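 Material: GST- and Flag-tagged HCV core106 peptides, dimerization via antibody TR-FRET. Medium: HEPES/KF buffer, pH 7.45. Doses: one 5 µM dose, 0.5% DMSO. Times: 4 h incubation, 22.5 °C. Detection: TR-FRET, excitation 340 nm, emission 671 and 617 nm. Measure: percent inhibition from emission ratio. Controls: unlabelled core106 and DMSO wells.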

SMILES	inhibition
Cc1ccc2nc(N3CCN(S(=O)(=O)c4ccc5c(c4)OCCO5)CC3)c(C#N)cc2c1	14.6%
CCCc1nc2sc3c(SCC(=O)NCc4ccco4)ncnc3c2c2c1CCC2	15.9%
Cc1ccc(NC(=O)N(Cc2ccc3c(c2)OCO3)Cc2cc3cc4c(cc3[nH]c2=O)OCCO4)cc1	2.67%
CC1(C)Cc2c(C#N)c(N3CCN(C(=O)c4ccccc4Cl)CC3)nc(-c3ccco3)c2CS1	16.3%
CSc1nc(SCC(=O)NCc2ccco2)c2c3c(sc2n1)CN(C)CC3	20.1%
Cc1csc(SCC(=O)Nc2sc3c(c2C#N)CCC3)n1	-4.85%
O=C(Cn1c(=O)c2c(ncn2C2CCCC2)n(Cc2ccccc2)c1=O)N1CCc2ccccc21	5.72%
Cc1ccc(-c2cc(C(F)F)n3ncc(C(=O)Nc4c(C)nn(Cc5ccccc5Cl)c4C)c3n2)cc1	0.26%
O=C(NCc1ccco1)C(c1ccco1)N(C(=O)Cn1nnc2ccccc21)c1ccc2c(c1)CCC2 (configuration not stated)	6.56%
O=C(N/N=C/c1ccc(N2CCCCC2)o1)C(O)(c1ccccc1)c1ccccc1	-3.6%
O=C1CCCC2=C1C(c1cn(-c3ccccc3)nc1-c1cccs1)c1c([nH]c(=O)[nH]c1=O)N2 (configuration not stated)	0.06%
Cc1c(C(=O)Nc2ccc(Cl)cc2)c2ccccn2c1C(=O)c1ccc([N+](=O)[O-])cc1	-5.31%
C=CCn1c(C)cc(C(=O)COC(=O)c2ccc3c(c2)NC(=O)CS3)c1C	-0.86%
COc1ccc(/C=C2\SC(=S)N(NC(=O)c3csc4c3CCCC4)C2=O)cc1	-8.8%
CCCN(CCC)C(=O)c1cc(-c2ccc3c(c2)OCO3)nc2ccccc12	-2.46%
Cc1oc(-c2ccc(Cl)cc2)cc1-c1nn2c(-c3ccoc3C)nnc2s1	52.5% (active)
O=c1nc2s/c(=C\c3ccco3)c(=O)n2nc1Cc1ccc(F)cc1	14.3%
CC[C@@H](C)CN1C(=O)N[C@@H](c2ccccc2)C(C(C)=O)=C1C	5.08%
CSc1nc(N(C)CCO)c2sc3nc(-c4ccco4)c4c(c3c2n1)CCC4	-23.5%

SMILES	inhibition
CCOc1ccc(C2C(C#N)=C(N)SC(N)=C2C#N)cc1OCC	31.4%
C=CCn1nnc2sc3c(c2c1=O)CCC(C)C3 (configuration not stated)	-1.29%
CC(C)[C@H](NS(=O)(=O)c1ccccc1)C(=O)OCC(=O)N1N=C(c2ccc(Cl)cc2)CC1c1ccco1 (some centres not stated)	-2.37%
N#CC(=C1CCCC1)c1nc(-c2ccccc2O)cs1	-2%
O=C1c2ccccc2C(Nc2ccc3c(c2)OCO3)N1Cc1ccc2c(c1)OCO2 (configuration not stated)	-1.13%
COc1ccc(C2=NN(C(=O)CSc3nc(=O)n4cccc(C)c4n3)C(c3ccc(C)cc3)C2)cc1 (configuration not stated)	21.8%
Cc1cccc(N(C)S(=O)(=O)c2ccc3c(c2)C(C)(C)C(=O)N3C)c1	4.84%
COc1ccc(NC(=O)NNC(=O)COc2ccc3cc(Br)ccc3c2)c(OC)c1	0.29%
COc1ccc(OC)c(-c2csc(NC(=O)CSc3ccc([N+](=O)[O-])cc3)n2)c1	-0.57%
COC(=O)c1ccc(Nc2cc(C)nc(-c3ccccc3O)n2)cc1	6.69%
N#Cc1ccsc1NC(=O)COc1ccc(-c2nnco2)cc1	3.2%
COC(=O)c1ccccc1NC(=O)CN1C(=O)C2CCCN2c2ncc(Cl)cc21 (configuration not stated)	4.11%
c1ccc(-c2cc(-c3nn4c(-c5ccco5)nnc4s3)c3ccccc3n2)cc1	16.7%
CC1CCCCC12NC(=O)N(CC(=O)c1ccc[nH]1)C2=O (configuration not stated)	-2.48%
Cc1[nH]c2ccccc2c1CCNC(=O)c1ccc2c(c1[N+](=O)[O-])C(=O)c1ccccc1C2=O	-6.67%
CCN(CC(=O)Nc1c(F)cccc1F)C(=O)/C=C/c1ccc2ccccc2n1	62.5% (active)
Cc1ccc(NC(=O)Nc2nnc(Cc3ccc([N+](=O)[O-])cc3)s2)cc1	6.61%
N#Cc1c(-c2ccco2)cc(-c2ccccn2)nc1N	3.09%
Cc1cc(Cl)ccc1OC(C)C(=O)Nc1ccc(S(=O)(=O)Nc2cnc3ccccc3n2)cc1 (configuration not stated)	-3.49%

SMILES	inhibition
CCCCN(C(=O)c1cc(-c2ccco2)nc2ccccc12)c1c(N)n(CCCC)c(=O)[nH]c1=O	-1.63%
COc1ccc(NS(=O)(=O)c2ccc(O)c(NC(=O)c3cc4c(C)nn(-c5ccc(F)cc5)c4s3)c2)cc1	-2.83%
COc1cccc(/C=N/NC(=O)c2nc(-c3ccccc3)cc(-c3ccccc3)n2)c1	6.79%
O=c1c2c3nc4ccccc4nc3n(/N=C/c3ccco3)c2ncn1CCC1=CCCCC1	2.56%
O=C(Nc1ccc(Cl)c([N+](=O)[O-])c1)c1cnccn1	6.55%
N#CC1=C(N)SC(N)=C(C#N)C1c1ccnc2ccccc12	46.8% (active)
O=C(Cn1cnc2sc(-c3ccccc3)cc2c1=O)NCc1ccco1	3.55%
O=C(Nc1ccc(N2CCCC2)c(Cl)c1)c1cccc(-c2cc3ccccc3oc2=O)c1	-5.08%
Cc1cc(-c2csc(NC(=O)c3cc4ccccc4o3)n2)c(C)n1C	22.5%
CCOc1cc(/C=C2\C(=O)N(c3nc(-c4ccc(Br)cc4)cs3)N=C2c2ccccc2)ccc1O	58.1% (active)
CN(CC(=O)Nc1c(Cl)cccc1Cl)C(=O)c1cccc(-n2cccc2)c1	2.1%
CC1=CC(=O)c2c(O)ccc(O)c2C1=O	35%
Cc1ccc(Cc2c(C)nc3nc(SCC(=O)NCCCN4CCCCCC4)nn3c2C)cc1	89.8% (active)
Cc1sccc1C1C(C#N)=C(N)SC(N)=C1C#N	32.6%
CC(C)Cn1c(-c2ccccc2)nc(=S)c2c1CCCC2	2.05%
COc1cc(OC)c(NC(=O)CN(C)S(=O)(=O)c2ccc(-c3ccc(=O)[nH]n3)s2)cc1Cl	-0.24%
CCOC(=O)c1ccc(NC(=O)COc2ccc(-n3cnnn3)cc2)cc1	3.21%
O=C(COC(=O)C1c2ccccc2Oc2ccccc21)Nc1ccc2c(c1)OCO2	-1.06%
COC(=O)/C=c1/s/c(=C(\C#N)C(=O)NCc2ccco2)n(-c2ccc(C)cc2)c1=O	-4.05%
